Assay results reported in ChEMBL document CHEMBL1134794, “Discovery of inhibitors of cell adhesion molecule expression in human endothelial cells. 1. Selective inhibition of ICAM-1 and E-selectin expression” (J Med Chem, 2001).
pIC50: −log10 of the molar value. Values after ≈ are worked out from the molar mass of the structure shown.

Columns and labels:
[1] = In vitro cellular toxicity against human umbilical vein endothelial cells (HUVEC) in MTS assay; type: cell-based
[2] = Area under curve against time (0-8 hr) in rat; type: ADME, organism-based; parameters: time < 8 hr; conditions: in vivo
How it was run: (§1)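 Rats given a single oral dose of 5 mg/kg, no intravenous arm. Plasma drug concentrations followed over time and analysed by HPLC. Values are means (±SEM, n=3).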

[3] = Half-life was measured in rat; type: ADME, organism-based; conditions: in vivo; how it was run: as §1
[4] = Mean plasma concentration measured in rat; type: ADME, organism-based; how it was run: as §1
[5] = Maximum time taken to reach mean plasma concentration, measured in rat; type: ADME, organism-based; how it was run: as §1
[6] = Aqueous solubility was determined at pH 7.4; type: physicochemical; conditions: buffer
How it was run: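 Solubility determined in 0.05 M NaH₂PO₄ buffer at pH 7.4.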

| SMILES | pIC50 [1] | also measured |
| --- | --- | --- |
| NC(=O)c1cc2c(Sc3ccccn3)cncc2s1 | < 4.00 | – |
| CCc1cc2c(SCc3ccccc3)ncnc2s1 | < 4.00 | – |
| Cc1ccc(Sc2cncc3sc(C(=N)S)cc23)cc1 | 4.29 | – |
| Cc1ccc(Sc2cncc3sccc23)cc1 | 5.24 | – |
| Cc1ccc(Sc2cncc3sc(C(N)=O)cc23)cc1C | < 4.00 | – |
| CCc1cc2c(Sc3nnc(C)s3)ncnc2s1 | 4.29 | – |
| Cc1ccc(Sc2cncc3sc(C(N)=O)cc23)cc1 | 3.82 | AUC at 8 h [2]: 0.131 µg·h/mL; half-life [3]: 60 min; Cmax [4]: 0.078 µg/mL; Tmax [5]: 15 min; solubility [6]: 0.4 mg/mL (≈ 1330 µM) |
| Cc1ccc(Sc2ccnc3sc(C(N)=O)cc23)cc1 | 4.36 | – |
| CCc1cc2c(Cl)ncnc2s1 | < 4.00 | – |
| Cc1cccc(Sc2cncc3sc(C(N)=O)cc23)c1 | 4.02 | – |
| Cc1ccc(Sc2cncc3sc(C(=O)NN)cc23)cc1 | 4.09 | – |
| CCc1cc2c(O)ncnc2s1 | < 4.00 | – |
| CCc1cc2c(Sc3nnc(N)s3)ncnc2s1 | 4.02 | – |
| Cc1ccc(Sc2cncc3sc(/C=N/OCC(=O)O)cc23)cc1 | 4.08 | – |
| Cc1ccc([S+]([O-])c2cncc3sc(C(N)=O)cc23)cc1 (centres undefined) | – | AUC at 8 h [2]: 1.25 µg·h/mL; Cmax [4]: 0.476 µg/mL; Tmax [5]: 25.2 min |
| Cc1ccc(Sc2cncc3sc(C(=O)O)cc23)cc1 | – | AUC at 8 h [2]: 2.95 µg·h/mL; Cmax [4]: 0.751 µg/mL; Tmax [5]: 19.8 min |
| CCc1cc2c(NCc3ccccc3)ncnc2s1 | 4.14 | – |
| NC(=O)c1cc2c(Sc3ccc(C(F)(F)F)cc3)cncc2s1 | 4.02 | – |
| Cc1ccc(Sc2cncc3sc(C(=O)NCCCN4CCOCC4)cc23)cc1 | 4.17 | – |
| Cc1ccc(Sc2cncc3sc(C(N)=O)cc23)c(C)c1 | < 5.00 | – |
